Data: ChEMBL document CHEMBL1123757, “Selective thromboxane synthetase inhibitors and antihypertensive agents. New derivatives of 4-hydrazino-5H-pyridazino[4,5-b]indole, 4-hydrazinopyridazino[4,5-a]indole, and related compounds” (J Med Chem, 1987)
Active and inactive are the calls of the source. The rule behind the calls is not given here.

Tests used:
Cavia porcellus [1] = assay: Ex vivo inhibition of platelet aggregation induced by AA at 100 mg/kg; format: functional
Method in brief: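 Fasted male or female guinea pigs (250–300 g, five per group) dosed orally in normal saline or saline with 0.2% (carboxymethyl)cellulose/1.0% Tween 80; controls given vehicle. Under ether, cardiac blood collected into 3.8% citrate. PRP adjusted to […] and aggregation induced by ADP (second wave) or AA, read by absorbance aggregometry. PGE2 and TXB2 measured by RIA.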

Rattus norvegicus [2] = assay: Antihypertensive activity in spontaneously hypertensive rats (SHR) measured by percentage fall in cardiac rhythm (CR) at 1 mg/kg administered intraperitoneally at 3 h; format: functional, Heart; details: route intraperitoneal
Method in brief: (§1)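 Unanesthetized Okamoto-strain SHR, male and female, 8 weeks old, 300–350 g, systolic pressure ≥190 mmHg, heart rate 400–650 beats/min; five animals per dose. Given ip at 2.5 mL/kg, dissolved or suspended in normal saline or saline with 0.2% (carboxymethyl)cellulose and 1.0% Tween 80. Tail AP and CR recorded by mechanical transduction at set times; reported as percentage fall from control.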

Rattus norvegicus [3] = assay: Antihypertensive activity in spontaneously hypertensive rats (SHR) measured by percentage fall in cardiac rhythm (CR) at 1 mg/kg administered intraperitoneally at 5 h; format: functional, Heart; details: route intraperitoneal; method in brief: as §1
Homo sapiens [4] = species on record: Homo sapiens; assay: In vitro inhibition of platelet aggregation induced by AA (PRP incubated for 60 minutes at 37 degree C) at 10e-5 M;No significance; format: functional
Method in brief: (§2)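 Human venous blood anticoagulated with 3.8% sodium citrate (1:9). PRP from centrifugation at 800 rpm for 10 min at room temperature. Count adjusted with PPP to […]. Compound in saline with 10% ethylene glycol is added to PRP and incubated at 37 °C before the agonist. Agonists: ADP 2×10^-5 M, AA 0.6 mM, PGH2 2.8 μM, adrenaline 0.6 μM. Born absorbance aggregometry; n = 5.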

Homo sapiens [5] = species on record: Homo sapiens; assay: In vitro inhibition of platelet aggregation induced by ADP-II (PRP incubated for 5 minutes at 37 degree C) at 10e-5 M;No significance; format: functional; method in brief: as §2
Rattus norvegicus [6] = assay: Antihypertensive activity in spontaneously hypertensive rats (SHR) measured by percentage fall in arterial pressure (AP) at 1 mg/kg administered intraperitoneally at 1 h; format: functional, Artery; details: route intraperitoneal; method in brief: as §1
Rattus norvegicus [7] = assay: Percent increase in cardiac rhythm, directly measured on carotid (iv on the jugular vein) of spontaneously hypertensive rats at 1 mg/kg after 30 minutes; details: Heart, 0.5 h, read-out: Inhibition
Rattus norvegicus [8] = assay: Percent fall in systolic blood pressure, directly measured on carotid (iv on the jugular vein) of spontaneously hypertensive rats at 1 mg/kg after 120 minutes; format: functional, Artery
Method in brief: (§3)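 Anesthetized (sodium pentobarbital, 70 mg/kg) male and female Okamoto SHR, 8 weeks old, 300–350 g. Given iv into the jugular vein in normal saline. Arterial pressure and cardiac rhythm are recorded directly from the carotid by polygraph at set times after dosing. Each is expressed as percent change from the pre-dose control value.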

Rattus norvegicus [9] = assay: Percent fall in systolic blood pressure, directly measured on carotid (iv on the jugular vein) of spontaneously hypertensive rats at 1 mg/kg after 15 minutes; format: functional, Artery; method in brief: as §3
Rattus norvegicus [10] = assay: Percent fall in systolic blood pressure, directly measured on carotid (iv on the jugular vein) of spontaneously hypertensive rats at 1 mg/kg after 30 minutes; format: functional, Artery; method in brief: as §3
Rattus norvegicus [11] = assay: Percent fall in systolic blood pressure, directly measured on carotid (iv on the jugular vein) of spontaneously hypertensive rats at 1 mg/kg after 5 minutes; format: functional, Artery; method in brief: as §3
Rattus norvegicus [12] = assay: Percent fall in systolic blood pressure, directly measured on carotid (iv on the jugular vein) of spontaneously hypertensive rats at 1 mg/kg after 60 minutes; format: functional, Artery; method in brief: as §3
Rattus norvegicus [13] = assay: Percent fall in systolic blood pressure, directly measured on carotid (iv on the jugular vein) of spontaneously hypertensive rats at 1 mg/kg after 75 minutes; format: functional, Artery; method in brief: as §3
Rattus norvegicus [14] = assay: Antihypertensive activity in spontaneously hypertensive rats (SHR) measured by percentage fall in cardiac rhythm (CR) at 1 mg/kg administered intraperitoneally at 1 h; format: functional, Heart; details: route intraperitoneal; method in brief: as §1
Rattus norvegicus [15] = assay: Antihypertensive activity in spontaneously hypertensive rats (SHR) measured by percentage fall in arterial pressure (AP) at 1 mg/kg administered intraperitoneally at 3 h; format: functional, Artery; details: route intraperitoneal; method in brief: as §1
Rattus norvegicus [16] = assay: Antihypertensive activity in spontaneously hypertensive rats (SHR) measured by percentage fall in arterial pressure (AP) at 1 mg/kg administered intraperitoneally at 24 h;No significance; format: functional, organism-based; set-up: dose 1 mg/kg; details: Artery; method in brief: as §1
Homo sapiens [17] = species on record: Homo sapiens; details: 10e-5 M
Cavia porcellus [18] = species on record: Cavia porcellus; details: 100 mg/kg
Cavia porcellus [19] = species on record: Cavia porcellus; details: 30 mg/kg
Rattus norvegicus [20] = species on record: Rattus norvegicus; details: Heart, 1 mg/kg
Homo sapiens [21] = species on record: Homo sapiens; details: 10e-5 M; remark: listed apart in the source
Rattus norvegicus [22] = species on record: Rattus norvegicus; details: Artery, 1 mg/kg
Rattus norvegicus [23] = species on record: Rattus norvegicus; details: Heart, 1 mg/kg; remark: listed apart in the source
Rattus norvegicus [24] = species on record: Rattus norvegicus; details: Artery, 1 mg/kg; remark: listed apart in the source
Rattus norvegicus [25] = species on record: Rattus norvegicus; details: Heart, 1 mg/kg; remark: listed apart in the source
Cavia porcellus [26] = species on record: Cavia porcellus; details: 50 mg/kg
Cavia porcellus [27] = species on record: Cavia porcellus; details: 30 mg/kg; remark: listed apart in the source
Cavia porcellus [28] = species on record: Cavia porcellus; details: 50 mg/kg; remark: listed apart in the source
Rattus norvegicus [29] = species on record: Rattus norvegicus; details: Heart, 1 mg/kg; remark: listed apart in the source

SMILES: Cl.NNc1nncc2ccccc12 [HYDRALAZINE HYDROCHLORIDE]
- inhibition in vivo at 100 mg/kg (Cavia porcellus [1]): 75%
- Decrease in CR (Rattus norvegicus [2]): -5%
- Decrease in CR (Rattus norvegicus [3]): -2%
- inhibition (Homo sapiens [4]): inactive
- inhibition (Homo sapiens [5]): inactive
- Decrease in AP (Rattus norvegicus [6]): 20%
- inhibition in vivo at 1 mg/kg (Rattus norvegicus [7]): 20%
- Decrease in blood pressure (Rattus norvegicus [8]): 20%
- Decrease in blood pressure (Rattus norvegicus [9]): 48%
- Decrease in blood pressure (Rattus norvegicus [10]): 48%
- Decrease in blood pressure (Rattus norvegicus [11]): 40%
- Decrease in blood pressure (Rattus norvegicus [12]): 52%
- Decrease in blood pressure (Rattus norvegicus [13]): 60%
- Decrease in CR (Rattus norvegicus [14]): -7%
- Decrease in AP (Rattus norvegicus [15]): 20%
- Decrease in AP (Rattus norvegicus [16]): inactive
- inhibition (Homo sapiens [17]): inactive
- Inhibition % (Cavia porcellus [18]): inactive
- inhibition (Cavia porcellus [19]): inactive
- Decrease in CR (Rattus norvegicus [20]): inactive
- Increase (Homo sapiens [21]): inactive
- inhibition (Rattus norvegicus [22]): inactive
- inhibition (Rattus norvegicus [23]): inactive
- Decrease in blood pressure (Rattus norvegicus [24]): inactive
- Decrease in blood pressure (Rattus norvegicus [25]): inactive
- inhibition (Cavia porcellus [26]): inactive
- inhibition (Cavia porcellus [27]): inactive
- inhibition (Cavia porcellus [28]): inactive
- inhibition (Rattus norvegicus [29]): inactive
